Compound activity: PubChem BioAssay, The Scripps Research Institute Molecular Screening Center
PAFAH1B3 inh: PAFAH1B3 (human) inhibition. recombinant PAFAH1B3, FP-rhodamine probe, fluorescence polarization. inhibition, % at 3.39 µM. Q15102. actives 0.28% (n = 340,000);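 active = inhibition above the screen-wide average of all tested compounds plus 3 SD, cut at about 25% in these data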;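 note: 0% = enzyme with DMSO only and 100% = wells lacking PAFAH1B3 protein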
Target sequence (Q15102 whole entry, looked up): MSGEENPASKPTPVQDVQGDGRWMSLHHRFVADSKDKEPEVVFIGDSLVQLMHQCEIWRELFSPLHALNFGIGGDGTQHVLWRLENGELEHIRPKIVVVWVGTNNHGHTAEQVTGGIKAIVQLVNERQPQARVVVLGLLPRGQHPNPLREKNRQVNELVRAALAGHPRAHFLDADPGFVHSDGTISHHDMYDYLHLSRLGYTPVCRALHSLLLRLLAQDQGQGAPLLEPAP
PAFAH2 FP inh: PAFAH2 (human) inhibition. recombinant PAFAH2, FP-rhodamine activity probe, fluorescence polarization. Q99487. actives 0.99% (n = 340,000). inhibition, % at 3.39 µM;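 active = inhibition above the mean over all tested compounds plus 3 SD, cut at about 30% in these data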;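 note: inhibitors block probe labeling of enzyme so polarization drops; 0% = enzyme with DMSO and 100% = wells lacking PAFAH2 protein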
ARFGAP1 inh: inhibits rat ARF GTPase activating protein 1; Arfgap1-stimulated ARF1 GTP hydrolysis, GDP FP detection; Q62848; actives 0.26% (n = 360,000); AID 651572; inhibition, % at 16.5 µM;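 active = inhibition above a per-plate limit, mean inhibition of low control wells plus 3 SD, cut at about 25% in these data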;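 note: 0% = DMSO wells with enzyme and 100% = wells lacking Arfgap1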
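Repeats: one replicate per compound; assay system: rat Arfgap1 catalytic domain, aa 1-136; times: enzyme reaction 120 min at 25 °C after 20 min preincubation; detection: FP of antibody-bound GDP Alexa 633 tracer, ex 620/em 688 nm; benchmarks: high control wells lacking Arfgap1, low control full reaction with DMSO; reagent: human ARF1(Δ1-17)-GTP substrate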
PAFAH1B2 FP inh: PAFAH1B2 (human) inhibition; recombinant PAFAH1B2, FP-rhodamine activity probe, fluorescence polarization; inhibition, % at 3.39 µM; actives 1.2% (n = 340,000);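 active = inhibition above the mean of all tested compounds plus 3 SD, cut at about 24% in these data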;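 note: 0% = enzyme with DMSO and 100% = wells lacking PAFAH1B2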
Target sequence (P68402 whole entry, looked up): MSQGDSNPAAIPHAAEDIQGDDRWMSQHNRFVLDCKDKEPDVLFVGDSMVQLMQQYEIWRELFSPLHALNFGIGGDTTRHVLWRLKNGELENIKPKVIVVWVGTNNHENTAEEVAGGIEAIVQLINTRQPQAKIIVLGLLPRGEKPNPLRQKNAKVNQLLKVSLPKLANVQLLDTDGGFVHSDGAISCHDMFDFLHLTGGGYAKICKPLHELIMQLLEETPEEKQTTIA
ASAP1 inh: ASAP1 ArfGAP inhibition | Q9ULH1 | ASAP1-stimulated ARF1 GTP hydrolysis, GDP FP detection | inhibition, % at 16.5 µM | actives 0.19% (n = 360,000) | AID 624377; in the data active = inhibition above about 25%;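 note: 0% = vehicle with enzyme and substrate and 100% = no enzyme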
pPAFAH FP inh: inhibitors of human plasma PAF acetylhydrolase (pPAFAH) | Q13093 | recombinant pPAFAH, FP-rhodamine probe fluorescence polarization | inhibition, % at 3.39 µM | actives 1.5% (n = 330,000) | AID 463082;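 active = inhibition above the mean inhibition across the screen plus 3 SD, cut at about 25% in these data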;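 note: inhibitors block binding of the rhodamine activity-based probe so polarization drops; 0% = enzyme with DMSO and 100% = wells lacking pPAFAH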
Numbers without * were called inactive; · = no result shown. This is a sample that favours compounds with a hit; in the whole collection about 2.8% have one here.

SMILES	PAFAH1B3 inh	PAFAH2 FP inh	ARFGAP1 inh	PAFAH1B2 FP inh	ASAP1 inh	pPAFAH FP inh
COCc1ccc(C(=O)N(C)CC2CCCN(CCc3ccccc3F)C2)o1 (stereo unspecified)	1	-3	-10	2	-7	2
CN(C)c1ccc(-c2ccnc3c2CC(C)(C(=O)NCC2CCOCC2)O3)cc1 (stereo unspecified)	·	·	20	·	9	·
COc1ccc(/C=C/C(=O)CC(O)(c2ccccc2)C(F)(F)F)cc1 (stereo unspecified)	10	10	-8	26*	4	-4
CCOc1ccc(NC(=O)CN2C(=O)NC(C)(c3ccc4c(c3)OCCCO4)C2=O)cc1OCC (stereo unspecified)	-3	-6	1	-3	-11	·
COc1ccc(NC(=O)CC2Nc3cc(C)c(C)cc3NC2=O)c([N+](=O)[O-])c1 (stereo unspecified)	-5	-1	-3	7	17	26*
COc1ccc2cc(CCNC(=O)c3ccc(S(=O)(=O)N4CCCC4)cc3)c(=O)[nH]c2c1	0	2	-1	5	13	6
CCOC(=O)CNC(=O)Cc1ccc(Cl)cc1	2	-1	3	9	-8	7
Cc1cc(=O)oc2cc(OCC(=O)NCCc3c[nH]c4ccc(F)cc34)ccc12	-1	2	-8	-2	1	2
CCOC(=O)CC(=O)NC(CC(=O)OC)c1ccc(C(C)C)cc1 (stereo unspecified)	6	6	9	29*	3	0
Cc1ccc(CSCCNS(=O)(=O)c2ccc([N+](=O)[O-])cc2)cc1	-5	3	1	25*	-1	7
CCn1c(N)c(C(=O)NCC2CCCO2)sc1=S (stereo unspecified)	3	-2	7	5	-14	5
Cc1nnc(SCC(=O)N(Cc2ccccc2)C(C)(C)C)[nH]c1=O	7	4	5	25*	-2	0
O=C(COC(=O)C12CC3CC(CC(Br)(C3)C1)C2)Nc1cccnc1Cl	3	6	-9	32*	12	0
O=C(CN1CCN(S(=O)(=O)c2ccc(Br)cc2)CC1)N/N=C/c1ccco1	4	13	-5	30*	-7	4
COc1ccccc1-c1c(C)nn2c(N3CCN(Cc4ccccc4)CC3)cc(C)nc12	1	3	8	4	-8	28*
OC1CC2CCC(C1)N2CCCN1c2ccccc2Sc2ccc(Cl)cc21 (stereo unspecified)	9	-1	10	8	3	·
CCCN(C(=O)CCc1cn(CCC)c2ccccc12)c1ccc(N(C)c2ccccn2)cc1	·	·	3	·	1	·
COC(=O)c1cccc(Cn2c(Cl)c(/C=N/Nc3ccccc3C)sc2=O)c1	5	7	-7	1	-6	0
CCN(CC)S(=O)(=O)c1ccc(O)c(C(=O)OCC(=O)NC2CCCC2)c1	7	19	7	6	-6	7
CCCCCCSc1nc(O)c(C2OC(=O)c3c2ccc(OC)c3OC)c(=O)n1CC (stereo unspecified)	3	15	-1	24	-4	31*
COc1cc(CNC(=O)CCCCCCC(C)C)ccc1O	6	3	6	3	-4	26*
CCN1CCN(C(c2cccs2)C(C)NC(=S)NC2CCCCC2)CC1 (stereo unspecified)	7	-3	-10	1	-2	34*
Cc1cc(C)cc(N=Cc2ccc([N+](=O)[O-])s2)c1	21	15	-2	5	-5	4
COc1ccc(CNc2ncnc3c2[nH]c2ccccc23)cc1	·	·	-12	·	4	13
CC(c1ccccc1)C(NC(=O)OCC1c2ccccc2-c2ccccc21)C(=O)O (stereo unspecified)	-12	10	-16	29*	-7	8
SMILES	PAFAH1B3 inh	PAFAH2 FP inh	ARFGAP1 inh	PAFAH1B2 FP inh	ASAP1 inh	pPAFAH FP inh
COc1ccc(N=[N+]([O-])c2ccc(OC)cc2)cc1	-1	1	-3	0	-9	·
CCN1C(=O)C(=Cc2cccc(OC)c2Oc2ccc([N+](=O)[O-])cc2[N+](=O)[O-])SC1=S	16	9	2	14	3	10
O=C1CCCC(O)=C1N=Nc1ccc(C(=O)O)cc1	50*	52*	-9	39*	6	31*
COc1ccc(-c2nnn(CC(=O)Nc3ccc4c(c3)OCCO4)n2)cc1OC	7	2	·	-6	·	1
Cc1cc(SCC(=O)OCC(=O)N2CCN(C(=O)c3ccco3)CC2)c(C)cc1Br	2	2	1	5	-5	22
CCOc1ccccc1C(=O)OCC(=O)Nc1ncc(C(F)(F)F)cc1Cl	11	4	2	4	13	27*
